Source: publication PMC7948434 (ACS Omega, 2021)
Positions of bridges follow the written chain, without caps; N, C: chain ends. Residues, ends and D or L forms follow the SMILES beside them. No end group written: not given here.

B1: N36 peptide derived from HIV-1 JR-FL gp41 (peptide)
chain: SGIVQQQNNLLRAIEAQQRMLQLTVWGIKQLQARVL
B2: fejerlectin (peptide)
peptide: RLCYMVLPCP
modifications: disulfide 3-9 (inferred)

Columns and labels:
HIV-1 = details: cited from earlier work
[1] = tested on: HIV-1SF162, HIV-1NL4-3, and HIV-1_81A and NL4-3; assay: time-of-addition assay, results in words for the viruses together; assay type: cell-based; details: AZT 45 nM, maraviroc 24 nM, AMD3100 50 nM
Summary of the method: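 TZM-bl cells (5 × 10^5/mL) were infected with HIV-1NL4-3, HIV-1SF162 or HIV-1 81A/NL4-3 at 100 TCID50 at 37 °C. Test compound (added as 25 μM) or control was introduced at 0, 0.5, 1, 2, 4, 6, 8 or 24 h post-infection. Medium was replaced at 24 h, and supernatant p24 antigen was measured at 48 h. Mean ± SD, n = 3.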

gp41 = details: cited from earlier work
[2] = tested on: gp41 6-HB (N36 and C34 peptides); assay: ELISA for inhibiting gp41 6-HB formation; assay type: biochemical, HIV-1; details: read-out: IC50, gp41 6-HB formation; 2 μM N36, 2 μM C34, 37 °C, ELISA 450 nm; mean ± SD, n = 3
Summary of the method: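 2 μM N36 was preincubated with the test compound (5–50 μM) at 37 °C for 30 min, then with 2 μM C34 at 37 °C for another 30 min. The mixture went onto plates coated with 2 μg/mL rabbit anti-6-HB IgG. Detection used 1 μg/mL NC-1 mAb, biotin-anti-mouse IgG, streptavidin-HRP and TMB, stopped with 1 M H2SO4, read at A450. Mean ± SD, n = 3.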

HIV-1NL4-3 = details: 1NL4-3, 48 h
HIV-1_81A and NL4-3 = details: 1 81A and NL4-3, 48 h
[3] = tested on: HIV-1JR-FL pseudotyped virus; details: 72 h
HIV-1SF162 = details: 1SF162, 48 h
[4] = tested on: HIV-1HXB2 pseudotyped virus; details: 72 h
TZM-bl cells = assay: cytotoxicity in vitro; assay type: cell-based; details: MTT, 48 h, 1 to 1000 μM, mean ± SD, n = 3
Summary of the method: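 TZM-bl cells, 2 × 10^4/well in DMEM with 10% FBS and 1% penicillin/streptomycin, were cultured 24 h, then exposed to the test compound (1–1000 μM) for 48 h. MTT (0.5 mg/mL) was applied for 4 h, and formazan was dissolved in DMSO and read at 570 nm. CC50 was computed from the dose series. Mean ± SD, n = 3.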

[5] = serum stability, HA activity after incubation in human serum; assay type: in vitro ADME; details: 3 h; method: human serum at 37 °C, read-out HA titer
Summary of the method: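 Test compound was held in human serum at 37 °C for 0–4 h before HA titration. Mouse erythrocytes were washed in Alsever's solution and used as a 2% (v/v) suspension in PBS pH 7.5. Twofold serial dilutions were made in V-bottom plates, with PBS as negative control. Titer is the reciprocal of the lowest concentration giving HA. Repeated at least three times.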

fejerlectin = target: B2; assay: SPR
[6] = target: B1; assay: ELISA

For caerin 1.1, the “suppression of HIV proliferation” value (HIV-1) is listed as “suppress HIV proliferation by direct inactivation”.

With `Cc1cn([C@H]2C[C@H](N=[N+]=[N-])[C@@H](CO)O2)c(=O)[nH]c1=O` [AZT, zidovudine] the “anti-HIV activity when added 8 h after infection” value (shortened to “anti-HIV activity when added 8 h”) [1] was “still had high antiviral activity when added 8 h after infection”.

In the case of sifuvirtide, the “anti-HIV-1 activity by inhibiting 6-HB formation” value (gp41) is listed as “potent anti-HIV-1 activity by inhibiting 6-HB formation”.

In the case of maraviroc, the “anti-HIV activity when added 8 h” value [1] is reported as “significantly decreased 8 h after infection”.

For retrocyclin-1, the “protection of cells from HIV-1 infection” value (HIV-1) is given as “protect cells from HIV-1 infection by binding with high affinity to gp120, CD4, and galactosylceramide”.

Work on `COc1ccc(S(=O)(=O)O)cc1N=Nc1c(S(=O)(=O)O)cc2cc(Nc3nc(Nc4ccccc4)nc(Nc4cc(C)c(N=Nc5cc(S(=O)(=O)O)cc6cc(S(=O)(=O)O)cc(O)c56)cc4OC)n3)ccc2c1O` [ADS-J1] yielded an IC50 [2] of 1.53 ± 0.48 µM.

With `CSCC[C@@H]1NC(=O)[C@H](Cc2ccc(O)cc2)NC(=O)[C@@H](NC(=O)[C@H](CC(C)C)NC(=O)[C@@H](N)CCCNC(=N)N)CSSC[C@@H](C(=O)N2CCC[C@H]2C(=O)O)NC(=O)[C@@H]2CCCN2C(=O)[C@H](CC(C)C)NC(=O)[C@H](C(C)C)NC1=O` [fejerlectin, RLCYMVLPCP] (H-RLCYMVLPCP-OH; disulfide 3-9) the IC50 (HIV-1NL4-3) was 1.43 ± 0.34 µM, the IC50 (HIV-1_81A and NL4-3) was 2.8 ± 0.37 µM and the EC50 [3] was 4.2 ± 0.96 µM. The IC50 (HIV-1SF162) was 2.17 ± 1.03 µM, the EC50 [4] was 9.63 ± 2.3 µM and the CC50 (TZM-bl cells) was 182.49 ± 9.35 µM. The “stability of HA activity in human plasma” value [5] was “stable for 3 h in human plasma”.

For `O=C(CCc1ccc(O)cc1)c1c(O)cc(O[C@@H]2O[C@H](CO)[C@@H](O)[C@H](O)[C@H]2O)cc1O` [trilobatin], the “HIV-1 entry/fusion inhibition via gp41 NHR” value (gp41) is listed as “inhibited HIV-1 entry/fusion by binding the gp41 NHR region and blocking the formation of fusion-active 6-HB”.

In the case of `c1cc(CN2CCCNCCNCCCNCC2)ccc1CN1CCCNCCNCCCNCC1` [AMD3100], the “anti-HIV activity when added 8 h” value [1] is reported as “significantly decreased 8 h after infection”.

In the case of B1, the Kd (fejerlectin) is reported as 466 µM.

In the case of B2, the IC50 [6] is reported as 2.61 µM.
